For data set [1], the system named is Plasmodium falciparum. The data set is described as follows: Antimalarial activity against chloroquine-resistant erythrocyte stage of Plasmodium falciparum W2 after 48 hrs. It is filed as functional, organism-based. To be noted: W2, 48 h.
For data set [2], the system named is Plasmodium berghei. The data set is described as follows: Antimalarial activity against liver stage of Plasmodium berghei infected in human Huh7 cells after 48 hrs by luciferase assay. As to conditions: Huh-7, 48 h. It is filed as functional, organism-based.
The test system of data set [3] is Huh-7. Kind of data set: Cytotoxicity against human HuH7 cells assessed as cell viability by Alamar Blue assay. It is filed as cell-based. In general terms: The colour change of resazurin is a common sign of viable cells or microbes.
For data set [4], the system named is Plasmodium berghei. The data set is described as follows: Antisporogonic activity against GFP expressing Plasmodium berghei ANKA infected in BALB/c mouse assessed as inhibition of appearance of oocysts in Anopheles gambiae level at 10 umol/kg, ip by microscopic analysis (reference value: 83.6%). It is filed as functional.
Data set [5] relates to Plasmodium berghei. The data set is described as follows: Antisporogonic activity against GFP expressing Plasmodium berghei ANKA infected in BALB/c mouse assessed as inhibition of appearance of oocysts in Anopheles gambiae level at 25 umol/kg, ip by microscopic analysis (reference value: 83.6%). It is filed as functional.
In data set [6] the test system is Plasma. The data set is described as follows: Metabolic stability of the compound in 80% human plasma assessed as formation of primaquine and carboxyprimaquine metabolite after 3 days. It is filed as ADME, cell-free. As to conditions: 72 h.
The nature of data set [7]: Intrinsic clearance in rat liver microsomes at 0.1 uM. It is filed as ADME. To be noted: read-out: CLH. An outline of the steps:
(§1)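 Compound was incubated with rat liver microsomes at 37 °C. Half-life and in vitro intrinsic clearance (μL/min/mg protein) were determined, and in vivo hepatic extraction ratio was predicted from them.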
(In general: Liver microsomes are a subcellular fraction often used to study metabolism.)

The nature of data set [8]: Half life in rat liver microsomes at 0.1 uM. It is filed as ADME. An outline of the steps: as §1
The test system of data set [9] is Mus musculus. Kind of data set: Toxicity in Plasmodium berghei ANKA infected C57Bl/6J mouse assessed as adverse reactions at 30 mg/kg, ip qd for 5 days measured on day 5. It is filed as organism-based. Details: dose 30 mg/kg, route intraperitoneal. As to conditions: in vivo, 120 h. The method in brief: (§2)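 Male C57Bl/6J mice were infected with GFP-expressing P. berghei ANKA on day 0. From day 4, compound was given i.p. at 30 mg/kg b.w. once daily for 5 consecutive days. Parasitemia was monitored daily by microscopy and flow cytometry. Survival was followed to the end of the experiment, and adverse reactions were recorded.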

Data set [10] has as its system Plasmodium berghei. Kind of data set: Antimalarial activity against GFP expressing Plasmodium berghei ANKA infected in C57Bl/6J mouse assessed as host survival at 30 mg/kg, ip qd for 5 days measured on day 5. It is filed as functional, organism-based. More on the design: dose 30 mg/kg. An outline of the steps:
as §2

For data set [11], the system named is Plasmodium berghei. Kind of data set: Antimalarial activity against GFP expressing Plasmodium berghei ANKA infected in C57Bl/6J mouse assessed as reduction of parasitemia at 30 mg/kg, ip qd for 5 days measured on day 5. It is filed as functional, organism-based. Details: dose 30 mg/kg. The method in brief: as §2

The values that follow come from ChEMBL document CHEMBL3108704, “Novel endoperoxide-based transmission-blocking antimalarials with liver- and blood-schizontocidal activities” (ACS Med Chem Lett, 2014).

Activity calls are given as the source filed them. The calls are words filed in the database; no cut-off is given here. Where only a bound is given, the exact number is not on record here.

As usually defined, the IC50 is the midpoint of a concentration-inhibition curve. Broadly, the inhibition in vivo is the drop in the measured response relative to a control, in per cent. By half-life is commonly meant how long it takes for the measured level to halve. Read a high half-life as slow loss.

`COc1cc(NC(C)CCCNCc2ccc(CO[C@H]3O[C@@H]4O[C@]5(C)CC[C@H]6[C@H](C)CC[C@@H]([C@H]3C)[C@@]46OO5)cc2)c2ncccc2c1` (stereo not given in full): the IC50 in data set [1] amounted to 12.5 nM; in data set [2] it was 155 nM.
Turning to `COc1cc(NC(C)CCCNC(=O)C[C@H]2O[C@@H]3O[C@]4(C)CC[C@H]5[C@H](C)CC[C@@H]([C@H]2C)[C@@]35OO4)c2ncccc2c1` (stereo not given in full), the IC50 in [1] was 9.1 nM; in data set [2], 523 nM.
For the compound `COc1cc(NC(C)CCCNC(=O)c2ccc(CO[C@H]3O[C@@H]4O[C@]5(C)CC[C@H]6[C@H](C)CC[C@@H]([C@H]3C)[C@@]46OO5)cc2)c2ncccc2c1` (stereo not given in full), the IC50 in data set [1] stood at 5.1 nM; in [2] it was 67 nM; in data set [3] it was 73000 nM.
Regarding `CCOC(=O)C1CCC2(CC1)OOC1(OO2)C2CC3CC(C2)CC1C3` (stereo not given), the IC50 is 128 nM in data set [1] and greater than 10000 nM in data set [2].
In the case of `COc1cc(NC(C)CCCN)c2ncccc2c1` (stereo not given) [PRIMAQUINE], the inhibition in vivo at 10 µmol/kg in data set [4] turned out to be 35.5%. Besides, the inhibition in vivo at 25 µmol/kg in data set [5] is 2.2%.
Take `C[C@@H]1CC[C@H]2[C@@H](C)C(=O)O[C@@H]3O[C@@]4(C)CC[C@@H]1[C@]32OO4` [ARTEMISININ]: the results for the 50% inhibitory concentration (IC50) in data set [1] and in [2] were 8.2 nM and greater than 10000 nM, respectively.
`COc1cc(NC(C)CCCNCC[C@H]2O[C@@H]3O[C@]4(C)CC[C@H]5[C@H](C)CC[C@@H]([C@H]2C)[C@@]35OO4)c2ncccc2c1` (stereo not given in full): the IC50 in data set [1] was 9.3 nM; in data set [2], greater than 1000 nM; in data set [3] it was 32800 nM.
For the compound `COc1cc(NC(C)CCCNCC2CCC3(CC2)OOC2(OO3)C3CC4CC(C3)CC2C4)c2ncccc2c1` (stereo not given), the values for the IC50 in data set [1], in [2] and in data set [3] were 45.2 nM, greater than 1000 nM and 5020 nM, respectively. Further, in [4], the inhibition in vivo at 10 µmol/kg came to 42.9%. Moreover, the inhibition in vivo at 25 µmol/kg in data set [5] was 5.9%. Also, the Stability result in [6] is listed as “Stable”. Further, the microsomal CLint at 0.1 µM in [7] was determined as 51.2 µL/min/mg. Besides, the half-life at 0.1 µM in [8] came out at 27 min.
On to `COc1cc(NC(C)CCCNC(=O)CC2CCC3(CC2)OOC2(OO3)C3CC4CC(C3)CC2C4)c2ncccc2c1` (stereo not given), for which the half-maximal inhibitory concentration (IC50) was found to be 36.5 nM in data set [1], 604 nM in data set [2] and 2570 nM in [3]. Also, the inhibition in vivo at 10 µmol/kg in data set [4] was determined as 66.7%. In addition, the inhibition in vivo at 25 µmol/kg in data set [5] amounted to 11.4%.
The corresponding values for `COc1cc(NC(C)CCCNC2CCC3(CC2)OOC2(OO3)C3CC4CC(C3)CC2C4)c2ncccc2c1` (stereo not given) are 21.6 nM, 330 nM, 8200 nM, 36.4% and 13.3%.
Turning to `COc1cc(NC(C)CCCNC(=O)C2CCC3(CC2)OOC2(OO3)C3CC4CC(C3)CC2C4)c2ncccc2c1` (stereo not given), the Activity result in data set [9] is reported as “Non-toxic”. Besides, the 50% inhibitory concentration (IC50) in [1] was 21.1 nM; in data set [2] it was 538 nM; in data set [3], greater than 100000 nM. The result in data set [10] and in data set [11] was Active. Besides, the inhibition in vivo at 10 µmol/kg in data set [4] came to 68.6%. In addition, the inhibition in vivo at 25 µmol/kg in data set [5] is 0%. Also, the Stability entry in [6] was “Stable”. Besides, in data set [7], the microsomal CLint at 0.1 µM was 133 µL/min/mg. This compound displayed a half-life at 0.1 µM in data set [8] of 10 min.
